Data: PMC6993113 (Journal of medicinal chemistry, 2017)
Values joined by “and” are separate entries in the source; they are usually repeats but may differ in a detail not shown here. Equal entries are not always repeated.

Columns and labels:
[1] = tested on: MV4;11 acute leukemia cell line; assay: Cell growth inhibition; assay type: cell-based; details: Homo sapiens, MV4-11, 96 h, read-out: IC50 MV4;11 cell growth inhibition
[2] = tested on: MV4;11 xenograft tumors; details: mouse, in vivo
[3] = tested on: MOLM-13 acute leukemia cell line; assay: Cell growth inhibition; assay type: cell-based; details: Homo sapiens, MOLM-13, 96 h, read-out: IC50 MOLM-13 cell growth inhibition
[4] = biological target: recombinant human BRD4 BD2 (Homo sapiens, UniProt O60885); assay: Competitive fluorescence-polarization binding assay, BRD4 BD2; details: for Ki: BRD4 BD2 Ki, FP competitive binding
[5] = biological target: recombinant human BRD4 BD1 (Homo sapiens, UniProt O60885); assay: Competitive fluorescence-polarization binding assay, BRD4 BD1; details: for Ki: BRD4 BD1 Ki, FP competitive binding, Tables 1, 2, 7 and text
[6] = Solubility in the dosing vehicle; assay type: physicochemical; details: 5% DMSO+10% Cremophor+85% saline
[7] = Aqueous solubility; assay type: physicochemical
[8] = Pharmacokinetics in rats; assay type: in vivo, Sprague Dawley rats; details: for CL: Rat, PO (25 mg/kg)
Summary of the method: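 Sprague Dawley rats got test compound iv at 5 mg/kg or orally at 25 mg/kg in a vehicle of 20% (v/v) PCP and 70% (v/v) PBS. Blood (100 μL) was drawn by catheter at 0, 5, 15 and 30 min and 1, 2, 4, 6, 8 and 24 hr, then spun at 15 000 rpm for 10 min. Plasma was stored at −80 °C and assayed by validated LC–MS/MS. Parameters were derived noncompartmentally.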

[9] = tested on: MDA-MB-231 xenograft tumors
[10] = tested on: PARP; assay: Western blot of PARP cleavage in MV4; assay type: cell-based, human; details: MV4;11 cells, 24 h
[11] = tested on: c-Myc; assay: Western blot of c-Myc in MV4; assay type: cell-based, human; details: MV4;11 cells, 1 h, different concentrations
[12] = biological target: all other 371 kinases; assay: DiscoverX KINOMEscan kinase screening, remaining panel; assay type: binding, human; details: read-out: IC50 against all other 371 kinases
[13] = tested on: p21; assay: Western blot of p21 in MV4; assay type: cell-based, human; details: MV4;11 cells, 24 h
[14] = Table 4 second column as headed

| SMILES | IC50 [1] [nM] | IC50 [3] [nM] | IC50 [4] [nM] | Ki ([4]; Tables 1, 2, 7 and text) [nM] | IC50 [5] [nM] | Ki [5] [nM] | other results |
| --- | --- | --- | --- | --- | --- | --- | --- |
| COc1cc2c(cc1-c1c(C)noc1C)ncc1[nH]c(=O)n([C@H](C)c3ccccn3)c12 [Compound 5, I-BET151, reference compound] | 162 ± 112 |  |  |  |  |  | weight loss or other signs of toxicity [2]: did not cause weight loss or other signs of toxicity |
| COc1cc2c(cc1-c1c(C)noc1C)[nH]c1ncnc(-c3c[nH]c4cc(F)ccc34)c12 [Compound 20, 4-(4-(6-Fluoro-1H-indol-3-yl)-6-methoxy-9H-pyrimido[4,5-b]indol-7-yl)-3,5-dimethylisoxazole] | 76 ± 31 | 374 ± 52 | 12.2 ± 4.2 | 1 | 2.2 ± 1 | 2.6 | Ki [4, 14]: 2.6 ± 0.8 nM |
| COc1cc2c(cc1-c1c(C)noc1C)[nH]c1ncnc(-c3c(C)[nH]c4ccccc34)c12 [Compound 21, 4-(6-Methoxy-4-(2-methyl-1H-indol-3-yl)-9H-pyrimido[4,5-b]indol-7-yl)-3,5-dimethylisoxazole] |  |  |  |  |  |  | solubility in the dosing vehicle [6]: difficult to dissolve; aqueous solubility [7]: poor; CL [8]: 31.7 mL/min/kg; Cmax ([8]; Sprague Dawley, rat, plasma, po, 25 mg/kg): 1470 ng/mL and ~3 µM |
| COc1cc2c(cc1-c1c(C)noc1C)[nH]c1ncnc(-n3nnc4ccccc43)c12 [Compound 28, 4-(4-(1H-Benzo[d][1,2,3]triazol-1-yl)-6-methoxy-9H-pyrimido[4,5-b]indol-7-yl)-3,5-dimethylisoxazole] |  |  |  |  |  |  | binding to BRD4 BD2 at 1 μM ([4]; FP binding, 1 μM): fails to show any appreciable binding; binding to BRD4 BD1 at 1 μM ([5]; FP binding, 1 μM): fails to show any appreciable binding |
| COc1cc2c(cc1-c1c(C)noc1C)[nH]c1nc(C)nc(-c3ccnc4ccccc34)c12 [Compound 31, 4-(6-Methoxy-2-methyl-4-(quinolin-4-yl)-9H-pyrimido[4,5-b]indol-7-yl)-3,5-dimethylisoxazole] |  |  |  |  |  |  | tumor growth inhibition ([9]; MDA-MB-231 xenograft in mice, 40 mg/kg dosing daily, during the treatment period): essentially complete tumor growth inhibition; weight loss or other signs of toxicity ([9]; mouse, in vivo): did not experience weight loss or other signs of toxicity; cleavage of PARP (marker of apoptosis) [10]: cleavage of PARP; effect on c-Myc protein level [11]: rapid down-regulation of c-Myc at as early as the 1 h time-point and in a dose-dependent manner; IC50 [12]: > 50000 nM; solubility in the dosing vehicle [6]: readily soluble; effect on p21 protein level [13]: effective in inducing upregulation of the cell cycle regulator p21; CL [8]: 14.7 mL/min/kg; weight loss or other signs of toxicity [2]: did not cause weight loss or other signs of toxicity |
| COc1cc2c(cc1-c1c(C)noc1C)[nH]c1nc(C)nc(-c3c(C)ccc4ncccc34)c12 [Compound 33, 4-(6-Methoxy-2-methyl-4-(6-methylquinolin-5-yl)-9H-pyrimido[4,5-b]indol-7-yl)-3,5-dimethyl-isoxazole] | 99 ± 43 | 220 ± 101 | 36.3 ± 6.9 | 10.5 ± 1.9 | 93.8 ± 15.8 | 38.4 ± 10.5 |  |

Continued, in another order:

| IC50 [1] [nM] | IC50 [3] [nM] | IC50 [4] [nM] | Ki ([4]; Tables 1, 2, 7 and text) [nM] | IC50 [5] [nM] | Ki [5] [nM] | SMILES | other results |
| --- | --- | --- | --- | --- | --- | --- | --- |
| 20 ± 9 |  |  |  |  |  | COc1cc2c(cc1-c1c(C)noc1C)[nH]c1ccnc(-c3c(C4CC4)n[nH]c3C)c12 [Compound 6, RX-37, reference compound] |  |
| 5.1 ± 2.8 | 51 ± 6 | 5.6 ± 1.9 | < 1 | 2.3 ± 1.1 | < 1 | COc1cc2c(cc1-c1c(C)noc1C)[nH]c1ncnc(-c3c(C)[nH]c4cc(F)ccc34)c12 [Compound 22, 4-(4-(6-Fluoro-2-methyl-1H-indol-3-yl)-6-methoxy-9H-pyrimido[4,5-b]indol-7-yl)-3,5-dimethyl isoxazole] | Ki [4, 14]: 0.9 ± 0.3 nM |
